Data from ChEMBL document CHEMBL1781935, “Amberlite-IRA-402 (OH) ion exchange resin mediated synthesis of indolizines, pyrrolo [1,2-a] quinolines and isoquinolines: antibacterial and antifungal evaluation of the products” (2011).
In brackets after ≈: the same amount, converted by molar mass. Activity calls are given as the source filed them. The rule behind the calls is not given here.

Legend:
Vibrio cholerae [1] = assay: Antibacterial activity against Vibrio cholerae isolate 7201 at 10 to 80 ug/ml after overnight incubation by broth dilution method; format: functional, organism-based
Shigella dysenteriae [2] = assay: Antibacterial activity against Shigella dysenteriae isolate 3 at 10 to 80 ug/ml after overnight incubation by broth dilution method; format: functional, organism-based
Escherichia coli [3] = assay: Antibacterial activity against Escherichia coli ATCC 25938 at 10 to 80 ug/ml after overnight incubation by broth dilution method; format: functional, organism-based
How it was run: (§1)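 Bactericidal testing with double-fold drug dilutions in Mueller-Hinton broth. Tubes inoculated with 1 ml suspension (2 × 10^6 cfu/ml) and shaken at 200 rpm at 37 °C for 24 h. Drug was added at mid-logarithmic growth. Viable colony counts were taken from 1.0 ml aliquots plated on nutrient agar.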

Pseudomonas aeruginosa [4] = assay: Antibacterial activity against Pseudomonas aeruginosa ATCC 27853 at 10 to 80 ug/ml after overnight incubation by broth dilution method; format: functional, organism-based; how it was run: as §1
Escherichia coli [5] = assay: Antibacterial activity against Escherichia coli ATCC 25938 at 1 to 1000 ug/ml after overnight incubation by disc diffusion method; format: functional
How it was run: (§2)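 Disc diffusion on Mueller-Hinton agar. Plates seeded with 0.1 ml bacterial suspension (2 × 10^6 cfu/ml). Sterile 6 mm paper discs were impregnated with compound solutions at 1–1000 µg/ml and incubated at 37 °C overnight. Read-out was the diameter of the clear inhibition zone. Stocks were 1 mg/ml in 4% Tween 80 or 4% propylene glycol.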

Klebsiella pneumoniae [6] = assay: Antibacterial activity against Klebsiella pneumoniae isolate J/1/4 at 1 to 1000 ug/ml after overnight incubation by disc diffusion method; format: functional; how it was run: as §2
Staphylococcus aureus [7] = assay: Antibacterial activity against Staphylococcus aureus ATCC 25923 at 1 to 1000 ug/ml after overnight incubation by disc diffusion method; format: functional; how it was run: as §2
Pseudomonas aeruginosa [8] = assay: Antibacterial activity against Pseudomonas aeruginosa ATCC 27853 at 1 to 1000 ug/ml after overnight incubation by disc diffusion method; format: functional; how it was run: as §2
Vibrio cholerae [9] = assay: Antibacterial activity against Vibrio cholerae isolate 7201 at 1 to 1000 ug/ml after overnight incubation by disc diffusion method; format: functional
Vibrio cholerae [10] = assay: Antibacterial activity against Vibrio cholerae isolate 720 at 1 to 1000 ug/ml after overnight incubation by disc diffusion method; format: functional
Bacillus subtilis [11] = assay: Antibacterial activity against Bacillus subtilis UC564 at 1 to 1000 ug/ml after overnight incubation by disc diffusion method; format: functional; how it was run: as §2
Shigella dysenteriae [12] = assay: Antibacterial activity against Shigella dysenteriae isolate 3 at 1 to 1000 ug/ml after overnight incubation by disc diffusion method; format: functional
Enterococcus faecalis [13] = assay: Antibacterial activity against Enterococcus faecalis isolate 29212 at 1 to 1000 ug/ml after overnight incubation by disc diffusion method; format: functional; how it was run: as §2
Shigella flexneri [14] = assay: Antibacterial activity against Shigella flexneri DN13 at 1 to 1000 ug/ml after overnight incubation by disc diffusion method; format: functional; how it was run: as §2
Salmonella typhi [15] = assay: Antibacterial activity against Salmonella typhi DIRW at 1 to 1000 ug/ml after overnight incubation by disc diffusion method; format: functional
Vibrio parahaemolyticus [16] = assay: Antibacterial activity against Vibrio parahaemolyticus isolate 72016 at 1 to 1000 ug/ml after overnight incubation by disc diffusion method; format: functional; how it was run: as §2
Micrococcus luteus [17] = assay: Antibacterial activity against Micrococcus luteus AGD1 at 1 to 1000 ug/ml after overnight incubation by disc diffusion method; format: functional; how it was run: as §2
Salmonella typhimurium [18] = assay: Antibacterial activity against Salmonella Typhimurium isolate 11 at 1 to 1000 ug/ml after overnight incubation by disc diffusion method; format: functional, organism-based; conditions: Salmonella enterica subsp. enterica serovar Typhimurium; how it was run: as §2
Staphylococcus aureus [19] = assay: Antibacterial activity against Staphylococcus aureus ATCC 25923 at 10 to 80 ug/ml after overnight incubation by broth dilution method; format: functional, organism-based; how it was run: as §1
Bacillus subtilis [20] = assay: Antibacterial activity against Bacillus subtilis UC564 at 10 to 80 ug/ml after overnight incubation by broth dilution method; format: functional, organism-based; how it was run: as §1
Escherichia coli [21] = assay: Antibacterial activity against Escherichia coli ATCC 25938; format: functional
How it was run: (§3)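 MIC by broth and agar dilution. Broth: 0.1 ml suspension (2 × 10^6 cfu/ml) in Mueller-Hinton broth with test drug at 1–1000 µg/ml, 37 °C overnight. Agar: serial drug dilutions in Mueller-Hinton agar, spot-inoculated with 2 × 10^6 cfu/spot, 37 °C for 24 h. MIC was the lowest concentration with no visible growth. Antibiotic controls were included.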

Klebsiella pneumoniae [22] = assay: Antibacterial activity against Klebsiella pneumoniae isolate J/1/4; format: functional; how it was run: as §3
Staphylococcus aureus [23] = assay: Antibacterial activity against Staphylococcus aureus ATCC 25923; format: functional; how it was run: as §3
Pseudomonas aeruginosa [24] = assay: Antibacterial activity against Pseudomonas aeruginosa ATCC 27853; format: functional; how it was run: as §3
Vibrio cholerae [25] = assay: Antibacterial activity against Vibrio cholerae isolate 7201; format: functional
Bacillus subtilis [26] = assay: Antibacterial activity against Bacillus subtilis UC564; format: functional; how it was run: as §3
Shigella dysenteriae [27] = assay: Antibacterial activity against Shigella dysenteriae isolate 3; format: functional
Enterococcus faecalis [28] = assay: Antibacterial activity against Streptococcus faecalis isolate 29212; format: functional; how it was run: as §3
Shigella flexneri [29] = assay: Antibacterial activity against Shigella flexneri DN13; format: functional; how it was run: as §3
Salmonella typhi [30] = assay: Antibacterial activity against Salmonella typhi DIRW; format: functional, Salmonella enterica subsp. enterica serovar Typhi; conditions: Salmonella enterica
Vibrio parahaemolyticus [31] = assay: Antibacterial activity against Vibrio parahaemolyticus isolate 72016; format: functional; how it was run: as §3
Micrococcus luteus [32] = assay: Antibacterial activity against Micrococcus luteus AGD1; format: functional; how it was run: as §3
Salmonella typhimurium [33] = assay: Antibacterial activity against Salmonella Typhimurium isolate 11; format: functional, Salmonella enterica subsp. enterica serovar Typhimurium; conditions: Salmonella enterica; how it was run: as §3
[34] = Salmonella enterica subsp. enterica serovar Typhi

Row | Structure (SMILES) | diameter of the inhibition zone (DIZ) (Escherichia coli [5]) | diameter of the inhibition zone (DIZ) (Klebsiella pneumoniae [6]) | diameter of the inhibition zone (DIZ) (Staphylococcus aureus [7]) | diameter of the inhibition zone (DIZ) (Pseudomonas aeruginosa [8]) | diameter of the inhibition zone (DIZ) (Vibrio cholerae [9]) | diameter of the inhibition zone (DIZ) (Vibrio cholerae [10]) | diameter of the inhibition zone (DIZ) (Bacillus subtilis [11]) | diameter of the inhibition zone (DIZ) (Shigella dysenteriae [12]) | diameter of the inhibition zone (DIZ) (Enterococcus faecalis [13]) | diameter of the inhibition zone (DIZ) (Shigella flexneri [14]) | diameter of the inhibition zone (DIZ) (Vibrio parahaemolyticus [16]) | diameter of the inhibition zone (DIZ) (Micrococcus luteus [17]) | diameter of the inhibition zone (DIZ) (Salmonella typhimurium [18]) | MIC (Escherichia coli [21]) | MIC (Klebsiella pneumoniae [22]) | MIC (Staphylococcus aureus [23]) | MIC (Pseudomonas aeruginosa [24]) | MIC (Vibrio cholerae [25]) | MIC (Bacillus subtilis [26]) | MIC (Shigella dysenteriae [27]) | further results
1 | N#Cc1cc2ccccn2c1C(=O)c1ccccc1 | inactive | 8.9 mm | 12.1 mm | inactive | 10 mm | 10 mm | 9.7 mm | 9 mm | inactive | inactive | 7.5 mm | 7.5 mm | inactive | > 500 mg/L | 64 mg/L (≈ 260 µM) | 32 mg/L (≈ 130 µM) | > 500 mg/L | 16 mg/L (≈ 65 µM) | 16 mg/L (≈ 65 µM) | 128 mg/L (≈ 520 µM) | Activity (Vibrio cholerae [1]): Active; Activity (Shigella dysenteriae [2]): Active; Activity (Escherichia coli [3]): Active; Activity (Pseudomonas aeruginosa [4]): Active; diameter of the inhibition zone (DIZ) (Salmonella typhi [15]; [34]): inactive; Activity (Staphylococcus aureus [19]): Active; Activity (Bacillus subtilis [20]): Active; MIC (Enterococcus faecalis [28]): 500 mg/L (≈ 2030 µM); MIC (Shigella flexneri [29]): 500 mg/L (≈ 2030 µM); MIC (Salmonella typhi [30]): 500 mg/L (≈ 2030 µM); MIC (Vibrio parahaemolyticus [31]): 256 mg/L (≈ 1040 µM); MIC (Micrococcus luteus [32]): 256 mg/L (≈ 1040 µM); MIC (Salmonella typhimurium [33]): 500 mg/L (≈ 2030 µM)
2 | COC(=O)c1c(C(=O)OC)c2ccc3ccccc3n2c1C(=O)c1ccccc1 | 12.1 mm | 10 mm | inactive | inactive | inactive | inactive | 10.2 mm | 11.5 mm | 12 mm | inactive | inactive | inactive | inactive | > 500 mg/L | 64 mg/L (≈ 165 µM) | 500 mg/L (≈ 1290 µM) | > 500 mg/L | 500 mg/L (≈ 1290 µM) | 32 mg/L (≈ 82.6 µM) | 16 mg/L (≈ 41.3 µM) | Activity (Vibrio cholerae [1]): Active; Activity (Shigella dysenteriae [2]): Active; Activity (Escherichia coli [3]): Active; Activity (Pseudomonas aeruginosa [4]): Active; diameter of the inhibition zone (DIZ) (Salmonella typhi [15]): 7.5 mm; Activity (Staphylococcus aureus [19]): Active; Activity (Bacillus subtilis [20]): Active; MIC (Enterococcus faecalis [28]): 64 mg/L (≈ 165 µM); MIC (Shigella flexneri [29]): 500 mg/L (≈ 1290 µM); MIC (Salmonella typhi [30]): 128 mg/L (≈ 330 µM); MIC (Vibrio parahaemolyticus [31]): > 500 mg/L; MIC (Micrococcus luteus [32]): > 500 mg/L; MIC (Salmonella typhimurium [33]): 500 mg/L (≈ 1290 µM)
3 | CCOC(=O)c1c(C(=O)OCC)c2ccc3ccccc3n2c1C(=O)c1ccccc1 | 8.1 mm | 8.6 mm | 10.2 mm | 9.7 mm | 7.7 mm | 7.7 mm | 10 mm | 11.1 mm | inactive | inactive | 9.3 mm | inactive | inactive | > 500 mg/L | 256 mg/L (≈ 616 µM) | 64 mg/L (≈ 154 µM) | 32 mg/L (≈ 77 µM) | 128 mg/L (≈ 308 µM) | 16 mg/L (≈ 38.5 µM) | 32 mg/L (≈ 77 µM) | Activity (Vibrio cholerae [1]): Active; Activity (Shigella dysenteriae [2]): Active; Activity (Escherichia coli [3]): Active; Activity (Pseudomonas aeruginosa [4]): Active; diameter of the inhibition zone (DIZ) (Salmonella typhi [15]; [34]): inactive; Activity (Staphylococcus aureus [19]): Active; Activity (Bacillus subtilis [20]): Active; MIC (Enterococcus faecalis [28]): 500 mg/L (≈ 1200 µM); MIC (Shigella flexneri [29]): > 500 mg/L; MIC (Salmonella typhi [30]): 500 mg/L (≈ 1200 µM); MIC (Vibrio parahaemolyticus [31]): 64 mg/L (≈ 154 µM); MIC (Micrococcus luteus [32]): 500 mg/L (≈ 1200 µM); MIC (Salmonella typhimurium [33]): > 500 mg/L
4 | N#Cc1cc(C(=O)c2ccccc2)n2ccc3ccccc3c12 | 8 mm | 11 mm | 7.5 mm | 9.5 mm | 11 mm | 11 mm | 7.5 mm | inactive | inactive | inactive | inactive | inactive | inactive | 256 mg/L (≈ 864 µM) | 32 mg/L (≈ 108 µM) | 256 mg/L (≈ 864 µM) | 64 mg/L (≈ 216 µM) | 32 mg/L (≈ 108 µM) | 128 mg/L (≈ 432 µM) | > 500 mg/L | diameter of the inhibition zone (DIZ) (Salmonella typhi [15]; [34]): inactive; MIC (Enterococcus faecalis [28]): > 500 mg/L; MIC (Shigella flexneri [29]): > 500 mg/L; MIC (Salmonella typhi [30]): > 500 mg/L; MIC (Vibrio parahaemolyticus [31]): > 500 mg/L; MIC (Micrococcus luteus [32]): > 500 mg/L; MIC (Salmonella typhimurium [33]): > 500 mg/L
